A short description of data set [1]: Hemolytic activity against human RBC at 50 uM after 1 hr by Drabkin's assay relative to control. In kind it is ADME, cell-based, Erythrocyte. As to conditions: human red blood cells (erythrocytes), read-out: Activity.
Data set [2] is described as follows: Hemolytic activity against human RBC at 100 uM after 1 hr by Drabkin's assay relative to control. In kind it is ADME, cell-based, Erythrocyte. The note with it: human red blood cells (erythrocytes), read-out: Activity.
In the next data set the test system is Erythrocyte. Briefly: Hemolytic activity against human RBC after 1 hr by Drabkin's assay. The class given is ADME, cell-based.
For another data set, the system named is Staphylococcus aureus. Briefly: Growth inhibition of methicillin-resistant Staphylococcus aureus ATCC 43300 at 32 ug/ml after 18 hrs. In kind it is functional. The note with it: ATCC 43300, 18 h, read-out: GI. An outline of the steps:
(§1)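 Mid-log cultures in cation-adjusted Mueller Hinton broth were added at 5×10^5 CFU/mL to wells at a final compound concentration of 32 μg/mL. Plates stood at 37 °C for 18 h. Growth was read by OD600, and % inhibition was computed against media-only and untreated-bacteria controls.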

The next data set concerns Escherichia coli. Briefly: Growth inhibition of Escherichia coli ATCC 25922 at 32 ug/ml after 18 hrs. The class given is functional. As to conditions: ATCC 25922, 18 h, read-out: GI. In a few lines: (§2)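 Mid-log cultures were prepared as above and seeded at 5×10^5 CFU/mL with compound at a final 32 μg/mL, then held static at 37 °C for 18 h. Growth was read as OD600. Percent inhibition was calculated against media-only and bacteria-only controls on the same plate.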

For a further data set, the system named is Klebsiella pneumoniae. Briefly: Growth inhibition of multidrug-resistant Klebsiella pneumoniae ATCC 700603 at 32 ug/ml after 18 hrs. The class given is functional. The note with it: ATCC 700603, 18 h, read-out: GI. In a few lines:
as §1

For a further data set, the system named is Pseudomonas aeruginosa. Briefly: Growth inhibition of Pseudomonas aeruginosa ATCC 27853 at 32 ug/ml after 18 hrs. The note with it: ATCC 27853, 18 h, read-out: GI. In kind it is functional. An outline of the steps:
as §2

Another data set deals with Acinetobacter baumannii. Briefly: Growth inhibition of Acinetobacter baumannii ATCC 19606 at 32 ug/ml after 18 hrs. In kind it is functional. As to conditions: ATCC 19606 = CIP 70.34 = JCM 6841, 18 h, read-out: GI. An outline of the steps: as §2
For the next data set, the system named is Cryptococcus neoformans. Briefly: Growth inhibition of Cryptococcus neoformans H99 ATCC 208821 at 32 ug/ml after 24 hrs by resazurin dye-based microspectrophotometric assay. In kind it is functional. The note with it: var. grubii H99 ATCC 208821, 24 h, read-out: GI. An outline of the steps: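 Yeasts were grown 3 days on YPD agar at 30 °C, suspended from five colonies and diluted in YNB broth to a final 2.5×10^3 CFU/mL. Compound at a final 32 μg/mL; incubated 24 h at 35 °C without shaking. C. albicans was read at OD530. C. neoformans was read as OD600–570 after resazurin (0.001% final) and a further 2 h at 35 °C. Fluconazole was the standard.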

A further data set concerns Candida albicans. Briefly: Growth inhibition of Candida albicans ATCC 90028 at 32 ug/ml after 24 hrs by OD530 light-scattering microspectrophotometric method. The note with it: ATCC 90028, 24 h, read-out: GI.
A short description of data set [3]: Hemolytic activity against human RBC at 25 uM after 1 hr by Drabkin's assay relative to control. In kind it is ADME, cell-based, Erythrocyte. As to conditions: human red blood cells (erythrocytes), read-out: Activity.
The nature of data set [4]: Hemolytic activity against human RBC at 12.5 uM after 1 hr by Drabkin's assay relative to control. In kind it is ADME, cell-based, Erythrocyte. As to conditions: human red blood cells (erythrocytes), read-out: Activity.
Data set [5] is described as follows: Hemolytic activity against human RBC at 6.25 uM after 1 hr by Drabkin's assay relative to control. In kind it is ADME, cell-based, Erythrocyte. As to conditions: human red blood cells (erythrocytes), read-out: Activity.
Data set [6] is described as follows: Hemolytic activity against human RBC at 3.125 uM after 1 hr by Drabkin's assay relative to control. The class given is ADME, cell-based, Erythrocyte. As to conditions: human red blood cells (erythrocytes), read-out: Activity.
Data set [7] can be described thus: Hemolytic activity against human RBC at 1.56 uM after 1 hr by Drabkin's assay relative to control. The note with it: human red blood cells (erythrocytes), read-out: Activity. The class given is ADME, cell-based, Erythrocyte.
The nature of data set [8]: Hemolytic activity against human RBC at 0.78 uM after 1 hr by Drabkin's assay relative to control. The class given is ADME, cell-based, Erythrocyte. As to conditions: human red blood cells (erythrocytes), read-out: Activity.
Data set [9] can be described thus: Hemolytic activity against human RBC at 0.39 uM after 1 hr by Drabkin's assay relative to control. In kind it is ADME, cell-based, Erythrocyte. As to conditions: human red blood cells (erythrocytes), read-out: Activity.

Structures are written as SMILES.

Consider `Cl.O=C(OCc1ccccc1)N1CCCN1C(=O)[C@@H]1CCCN1C(=O)N1CCCN1C(=O)[C@@H]1CCCN1C(=O)N1CCCN1C(=O)[C@@H]1CCCN1C(=O)N1CCCN1C(=O)[C@@H]1CCCN1`, for which, in data set [1], the hemolysis at 1 h, 50 µM is -0.013%. Moreover, the hemolysis at 1 h, 100 µM in data set [2] was found to be 0.045%. Also, the Activity result in the data set on Erythrocyte is on record as “Dose-dependent effect”. Moreover, the inhibition of growth at 32 µg/mL in the data set on Staphylococcus aureus is 23.8%; in the data set with Escherichia coli it was 0.27%; with Klebsiella pneumoniae, 0.27%; with Pseudomonas aeruginosa, -10.1%; with Acinetobacter baumannii, 34.9%; in the data set on Cryptococcus neoformans, -1.33%. The inhibition of growth at 32 µg/mL in the data set with Candida albicans worked out at 4.48%.
As for `CC(C)(C)OC(=O)N1CCC[C@H]1C(=O)N1CCCN1C(=O)N1CCC[C@H]1C(=O)N1CCCN1C(=O)N1CCC[C@H]1C(=O)N1CCCN1C(=O)N1CCC[C@H]1C(=O)N1CCCN1`, the hemolysis at 1 h, 50 µM in [1] stood at 0.061%. Moreover, the hemolysis at 1 h, 100 µM in data set [2] worked out at 0.723%. The Activity result in the data set on Erythrocyte is listed as “Dose-dependent effect”. The inhibition of growth at 32 µg/mL with Staphylococcus aureus was 28.3%; with Escherichia coli, 4.51%; in the data set with Klebsiella pneumoniae it was 4.51%; in the data set with Pseudomonas aeruginosa, -4.17%; with Acinetobacter baumannii it was 7.37%; in the data set with Cryptococcus neoformans, -0.655%. In addition, the inhibition of growth at 32 µg/mL with Candida albicans stood at 3.56%.
On to `CC(C)(C)OC(=O)N1CCC[C@H]1C(=O)N1CCCN1C(=O)N1CCC[C@H]1C(=O)N1CCCN1C(=O)N1CCC[C@H]1C(=O)N1CCCN1C(=O)N1CCC[C@H]1C(=O)N1CCCN1C(=O)OCc1ccccc1`, for which the hemolysis at 1 h, 50 µM in [1] was -0.379%. Besides, in data set [3], the hemolysis at 1 h, 25 µM came out at 0.227%. Further, the hemolysis at 1 h, 12.5 µM in data set [4] was 0.038%. For the same molecule, the hemolysis at 1 h, 6.25 µM in data set [5] is -0.152%. Further, the hemolysis at 1 h, 3.125 µM in data set [6] was 0.038%. The hemolysis at 1 h, 1.56 µM in data set [7] was found to be 0.189%. Also, the hemolysis at 1 h, 0.78 µM in data set [8] stood at 0.189%. Besides, in [9], the hemolysis at 1 h, 0.39 µM was 0.227%. Also, in data set [2], the hemolysis at 1 h, 100 µM worked out at 0%. Moreover, the Activity entry in the data set with Erythrocyte was “Dose-dependent effect”.
With `CC(C)(C)OC(=O)[C@@H]1CCCN1C(=O)N1CCCN1C(=O)[C@@H]1CCCN1C(=O)N1CCCN1C(=O)[C@@H]1CCCN1C(=O)N1CCCN1C(=O)[C@@H]1CCCN1C(=O)N1CCCN1C(=O)[C@@H]1CCCN1C(=O)N1CCCN1C(=O)[C@@H]1CCCN1C(=O)N1CCCN1C(=O)[C@@H]1CCCN1C(=O)N1CCCN1C(=O)[C@@H]1CCCN1C(=O)N1CCCN1`, the inhibition of growth at 32 µg/mL in the data set on Staphylococcus aureus was 20.7%; with Escherichia coli, 5.27%; with Klebsiella pneumoniae, 5.27%; with Pseudomonas aeruginosa, -8.18%; in the data set with Acinetobacter baumannii it was 17.8%; in the data set with Cryptococcus neoformans, -3.43%. Also, the inhibition of growth at 32 µg/mL with Candida albicans stood at 2.92%.
Turning to `CN1CCCN1C(=O)[C@@H]1CCCN1C(=O)N1CCCN1C(=O)[C@@H]1CCCN1C(=O)N1CCCN1C(=O)[C@@H]1CCCN1C(=O)N1CCCN1C(=O)[C@@H]1CCCN1C(=O)N1CCCN1C(=O)[C@@H]1CCCN1C(=O)N1CCCN1C(=O)[C@@H]1CCCN1C(=O)N1CCCN1C(=O)[C@@H]1CCCN1C(=O)N1CCCN1C(=O)[C@@H]1CCCN1C(=O)N1CCCN1C(=O)OCc1ccccc1`, the inhibition of growth at 32 µg/mL in the data set on Staphylococcus aureus is 25.1%; in the data set on Escherichia coli it was 3.93%; with Klebsiella pneumoniae it was 3.93%; in the data set with Pseudomonas aeruginosa, -3.91%; in the data set on Acinetobacter baumannii it was -6.74%; in the data set on Cryptococcus neoformans it was -5.68%. The inhibition of growth at 32 µg/mL with Candida albicans is 3.49%.
As for `O=C([C@@H]1CCCN1C(=O)N1CCCN1C(=O)[C@@H]1CCCN1C(=O)N1CCCN1C(=O)[C@@H]1CCCN1C(=O)N1CCCN1C(=O)[C@@H]1CCCN1C(=O)N1CCCN1C(=O)[C@@H]1CCCN1C(=O)N1CCCN1C(=O)[C@@H]1CCCN1C(=O)N1CCCN1C(=O)[C@@H]1CCCN1C(=O)N1CCCN1C(=O)[C@@H]1CCCN1)N1CCCN1`, the inhibition of growth at 32 µg/mL in the data set on Staphylococcus aureus is 22.8%; in the data set on Escherichia coli, 1.9%; with Klebsiella pneumoniae, 1.9%; in the data set with Pseudomonas aeruginosa it was -6.95%; with Acinetobacter baumannii, -4.27%; in the data set on Cryptococcus neoformans it was -2.7%. The inhibition of growth at 32 µg/mL with Candida albicans was determined as 2.38%.

(Values after ChEMBL document CHEMBL4196059, “Design, synthesis, and biological evaluation of stable β6.3-Helices: Discovery of non-hemolytic antibacterial peptides” (Eur J Med Chem, 2018).)
